ChEMBL document CHEMBL4616713, “Discovery of Novel Nonpeptidic PAR2 Ligands” (ACS Med Chem Lett, 2020)
Non-standard residues stand in square brackets, D forms with d. Residues, ends and D or L forms follow the SMILES beside them. *: point of attachment. Orn = NCCC[C@H](N)C(=O)O; 2Furoyl = O=C(c1ccco1)*

How the values were obtained:
[1] = molecular target: T1, Proteinase-activated receptor 2 (Homo sapiens, UniProt P55085); experiment: Agonist activity at human PAR2 expressed in HEK293T cells assessed as induction of Galphaq-stimulated IP1 formation incubated for 2 hrs by FRET assay; format: functional, cell-based, HEK-293T
T1 sequence (P55085 whole entry): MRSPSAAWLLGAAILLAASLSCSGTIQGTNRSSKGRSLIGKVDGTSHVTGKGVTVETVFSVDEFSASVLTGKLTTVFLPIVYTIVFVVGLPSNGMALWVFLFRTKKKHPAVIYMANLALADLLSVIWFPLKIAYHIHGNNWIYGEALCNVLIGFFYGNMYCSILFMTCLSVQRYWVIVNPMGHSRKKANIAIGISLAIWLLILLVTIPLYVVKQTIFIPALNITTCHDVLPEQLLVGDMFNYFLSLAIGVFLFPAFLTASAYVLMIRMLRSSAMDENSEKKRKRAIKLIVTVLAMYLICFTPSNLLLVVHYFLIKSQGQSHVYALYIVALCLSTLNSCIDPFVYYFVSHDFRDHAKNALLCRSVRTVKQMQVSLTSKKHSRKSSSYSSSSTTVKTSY
Outline: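 Gq activation via PAR2 in HEK293 cells, read as IP1 accumulation by FRET (IP-One). For curves without a plateau, the value given is efficacy at 30 μM. Data are mean ± SEM of at least three independent experiments, each performed in duplicate.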

[2] = molecular target: T1, Proteinase-activated receptor 2; experiment: Agonist activity at PK1-tagged PAR2 (unknown origin) expressed in HEK293 cells assessed as induction of beta-arrestin recruitment incubated for 90 mins by Pathhunter chemiluminescent assay; format: cell-based
Outline: (§1)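 PathHunter enzyme-complementation read-out of β-arrestin-2 recruitment to PAR2 in HEK293 cells. Efficacy is expressed relative to reference 2f-LIGRLO-NH2. Data are mean ± SEM of at least three independent experiments run in duplicate.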

[3] = molecular target: T1, Proteinase-activated receptor 2; experiment: Agonist activity at PK1-tagged PAR2 (unknown origin) expressed in HEK293 cells assessed as induction of beta-arrestin recruitment at 30 uM incubated for 90 mins by Pathhunter chemiluminescent assay relative to 2f-LIGRLO-NH2; format: cell-based; settings: 1.5 h; outline: as §1
[4] = Stability in rat plasma measured up to 4 hrs by LC-MS analysis; format: ADME, cell-free
Outline: (§2)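 Ligand was incubated in rat plasma and sampled at set time points up to 4 h. Samples were analysed by LC–MS. Standard-corrected peak areas are expressed as % of t = 0 min, mean ± SEM (n ≥ 3).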

[5] = Metabolic stability in Sprague-Dawley rat liver microsomes assessed as CYP450-mediated drug degradation at 20 uM measured up to 60 mins in presence of NADPH by LC-MS analysis; settings: 1 h
[6] = molecular target: T1, Proteinase-activated receptor 2; experiment: Agonist activity at PK1-tagged PAR2 (unknown origin) expressed in HEK293 cells assessed as induction of beta-arrestin recruitment incubated for 90 mins by Pathhunter chemiluminescent assay relative to 2f-LIGRLO-NH2; format: cell-based; settings: 1.5 h; outline: as §1
[7] = Stability in rat plasma assessed as drug degradation after 1 hr by LC-MS analysis; format: ADME, cell-free; outline: as §2

Row | SMILES | EC50 ([1]; hek-293t) | EC50 ([2]; hek293) | EC50 ([1]; read-out: EC50) [nM] | Emax at 30 µM [3] [%] | EC50 ([2]; read-out: EC50) [nM] | Stability [4] | Stability [5] | Emax [6] [%] | Stability [7]
1 | NC(=O)Cc1ccccc1CNC(=O)Cc1ccccc1CNC(=O)c1ccno1 | Not Active | Not Active | – | – | – | – | – | – | –
2 | NC(=O)Cc1ccccc1CNC(=O)[C@H](Cc1ccccc1)NC(=O)c1ccno1 | – | – | 1900 | 32 | – | – | – | – | –
3 | NC(=O)Cc1ccccc1CNC(=O)[C@H](CC1CCCCC1)NC(=O)c1ccno1 | – | – | 590 | – | 6000 | Stable | Stable | 65 | –
4 | Cc1cc(C(=O)N[C@@H](CC2CCCCC2)C(=O)NCc2ccccc2CC(N)=O)on1 | – | – | 640 | – | 8900 | Stable | Stable | 95 | –
5 | CC[C@H](C)[C@H](NC(=O)[C@H](CC(C)C)NC(=O)c1ccco1)C(=O)NCC(=O)N[C@@H](CCCN=C(N)N)C(=O)N[C@@H](CC(C)C)C(=O)N[C@@H](CCCN)C(N)=O (2Furoyl-LIGRL[Orn]-NH2) | – | – | 150 | – | 430 | – | Stable | – | Unstable
6 | CC[C@H](C)[C@H](NC(=O)[C@H](CC(C)C)NC(=O)c1ccco1)C(=O)NCC(=O)N[C@@H](CCCNC(=N)N)C(=O)N[C@@H](CC(C)C)C(=O)N[C@@H](CCCN)C(N)=O (2Furoyl-LIGRL[Orn]-NH2) | – | – | – | – | – | – | – | 100 | –
